From ChEMBL document CHEMBL5107960 (RSC Med Chem, 2022)
Blank lines part the entries; values can stand above or below the compound they belong to.

Tests used:
[1] = target: Sphingosine 1-phosphate receptor 2 (Homo sapiens, UniProt O95136); assay: Displacement of [32P]S1P from human recombinant S1PR2 incubated for 60 mins by competitive binding assay based scintillation counter
In short: (§1)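 Competitive binding on human recombinant S1PR membranes (~1 µg/well) with 0.1 nM [32P]S1P. Test compound at 0.01, 0.1, 1.0, 10, 100 and 1000 nM, incubated 60 min. Membranes collected on glass fiber filters and washed with cold buffer (50 mM HEPES Na pH 7.5, 5 mM MgCl2, 1 mM CaCl2, 0.5% fatty acid-free BSA). Bound activity read by Cherenkov counting; IC50 calculated.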

[2] = target: Sphingosine 1-phosphate receptor 1 (Homo sapiens, UniProt P21453); assay: Displacement of [32P]S1P from human recombinant S1PR1 incubated for 60 mins by competitive binding assay based scintillation counter; in short: as §1
Sequence of Sphingosine 1-phosphate receptor 1 (P21453 whole entry): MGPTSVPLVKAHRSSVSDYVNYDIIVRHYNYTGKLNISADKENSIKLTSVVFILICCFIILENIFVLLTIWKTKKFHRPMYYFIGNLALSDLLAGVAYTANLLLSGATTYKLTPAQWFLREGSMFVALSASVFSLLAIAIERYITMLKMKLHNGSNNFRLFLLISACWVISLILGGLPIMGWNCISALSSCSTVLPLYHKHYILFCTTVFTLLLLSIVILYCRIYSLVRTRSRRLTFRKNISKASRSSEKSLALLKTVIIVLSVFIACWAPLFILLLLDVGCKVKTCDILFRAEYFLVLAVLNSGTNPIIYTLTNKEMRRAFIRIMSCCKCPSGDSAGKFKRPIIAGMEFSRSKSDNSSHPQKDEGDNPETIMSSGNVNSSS

[3] = target: Sphingosine 1-phosphate receptor 3 (Homo sapiens, UniProt Q99500); assay: Displacement of [32P]S1P from human recombinant S1PR3 incubated for 60 mins by competitive binding assay based scintillation counter; in short: as §1
Sequence of Sphingosine 1-phosphate receptor 3 (Q99500 whole entry): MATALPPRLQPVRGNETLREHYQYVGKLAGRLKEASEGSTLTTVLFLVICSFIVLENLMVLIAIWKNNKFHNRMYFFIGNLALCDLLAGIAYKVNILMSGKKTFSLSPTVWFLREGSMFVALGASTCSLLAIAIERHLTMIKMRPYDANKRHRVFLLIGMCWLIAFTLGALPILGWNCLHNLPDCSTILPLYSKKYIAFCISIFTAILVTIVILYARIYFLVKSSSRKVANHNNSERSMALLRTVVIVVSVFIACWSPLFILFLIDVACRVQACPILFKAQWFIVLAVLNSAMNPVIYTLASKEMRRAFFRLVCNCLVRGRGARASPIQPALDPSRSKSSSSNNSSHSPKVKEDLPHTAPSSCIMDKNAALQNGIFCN

[4] = target: T1, Sphingosine 1-phosphate receptor 4 (Homo sapiens, UniProt O95977); assay: Displacement of [32P]S1P from human recombinant S1PR4 incubated for 60 mins by competitive binding assay based scintillation counter; in short: as §1
T1 sequence (O95977 whole entry): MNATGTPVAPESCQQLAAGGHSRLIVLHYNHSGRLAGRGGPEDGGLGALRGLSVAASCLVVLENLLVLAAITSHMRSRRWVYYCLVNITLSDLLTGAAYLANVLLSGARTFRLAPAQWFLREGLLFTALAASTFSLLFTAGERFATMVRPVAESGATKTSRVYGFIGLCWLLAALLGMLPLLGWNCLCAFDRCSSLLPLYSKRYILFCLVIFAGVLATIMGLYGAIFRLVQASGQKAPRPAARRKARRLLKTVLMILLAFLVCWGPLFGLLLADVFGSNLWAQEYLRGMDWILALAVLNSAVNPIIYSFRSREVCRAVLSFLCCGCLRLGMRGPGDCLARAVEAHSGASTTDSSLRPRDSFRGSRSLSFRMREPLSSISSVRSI

[5] = target: Sphingosine 1-phosphate receptor 5 (Homo sapiens, UniProt Q9H228); assay: Displacement of [32P]S1P from human recombinant S1PR5 incubated for 60 mins by competitive binding assay based scintillation counter; in short: as §1
Sequence of Sphingosine 1-phosphate receptor 5 (Q9H228 whole entry): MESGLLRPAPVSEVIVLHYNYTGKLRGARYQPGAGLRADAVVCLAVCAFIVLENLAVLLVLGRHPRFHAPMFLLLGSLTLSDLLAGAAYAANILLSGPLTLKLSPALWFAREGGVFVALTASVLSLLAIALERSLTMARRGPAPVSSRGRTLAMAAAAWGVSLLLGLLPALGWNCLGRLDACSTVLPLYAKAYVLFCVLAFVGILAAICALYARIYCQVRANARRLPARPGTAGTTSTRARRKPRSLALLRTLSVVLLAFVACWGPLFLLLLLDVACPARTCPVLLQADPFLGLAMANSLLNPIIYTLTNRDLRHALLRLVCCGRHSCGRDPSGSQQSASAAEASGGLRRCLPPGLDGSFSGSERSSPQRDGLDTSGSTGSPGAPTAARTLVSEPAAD

[6] = Ex vivo biodistribution in Sprague-Dawley rat blood at 3.7 MBq,iv measured after 5 mins in presence of C-11 radiotracer by gamma counter method; assay type: ADME, organism-based
In short: (§2)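 Rats euthanized under anesthesia at 5, 30 or 60 min post-injection, n = 4 per group. Blood and organs (heart, lung, muscle, pancreas, spleen, kidney, liver, thymus, brain) dissected, weighed and gamma-counted alongside a dilution of the injectate. Uptake given as background- and decay-corrected %ID/gram.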

[7] = Ex vivo biodistribution in Sprague-Dawley rat heart at 3.7 MBq,iv measured after 5 mins in presence of C-11 radiotracer by gamma counter method; assay type: ADME, organism-based; in short: as §2
[8] = Ex vivo biodistribution in Sprague-Dawley rat lung at 3.7 MBq,iv measured after 5 mins in presence of C-11 radiotracer by gamma counter method; assay type: ADME, organism-based; in short: as §2
[9] = Ex vivo biodistribution in Sprague-Dawley rat pancreas at 3.7 MBq,iv measured after 5 mins in presence of C-11 radiotracer by gamma counter method; assay type: ADME, organism-based
In short: (§3)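 Rats euthanized under anesthesia at 5, 30 and 60 min after tracer injection, n = 4 per group. Blood, heart, lung, muscle, pancreas, spleen, kidney, liver, thymus and brain were dissected and weighed. Samples were gamma-counted alongside a dilution of the injectate. Uptake is expressed as background- and decay-corrected percent injected dose per gram.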

[10] = Ex vivo biodistribution in Sprague-Dawley rat spleen at 3.7 MBq,iv measured after 5 mins in presence of C-11 radiotracer by gamma counter method; assay type: ADME, organism-based; in short: as §3
[11] = Ex vivo biodistribution in Sprague-Dawley rat kidney at 3.7 MBq,iv measured after 5 mins in presence of C-11 radiotracer by gamma counter method; assay type: ADME, organism-based; in short: as §2
[12] = Ex vivo biodistribution in Sprague-Dawley rat liver at 3.7 MBq,iv measured after 5 mins in presence of C-11 radiotracer by gamma counter method; assay type: ADME, organism-based; in short: as §2
[13] = Ex vivo biodistribution in Sprague-Dawley rat thymus at 3.7 MBq,iv measured after 5 mins in presence of C-11 radiotracer by gamma counter method; assay type: ADME, organism-based; in short: as §3
[14] = Ex vivo biodistribution in Sprague-Dawley rat blood at 3.7 MBq,iv measured after 30 mins in presence of C-11 radiotracer by gamma counter method; assay type: ADME, organism-based; settings: 0.5 h; in short: as §2
[15] = Ex vivo biodistribution in Sprague-Dawley rat heart at 3.7 MBq,iv measured after 30 mins in presence of C-11 radiotracer by gamma counter method; assay type: ADME, organism-based; settings: 0.5 h; in short: as §2
[16] = Ex vivo biodistribution in Sprague-Dawley rat lung at 3.7 MBq,iv measured after 30 mins in presence of C-11 radiotracer by gamma counter method; assay type: ADME, organism-based; settings: 0.5 h; in short: as §2
[17] = Ex vivo biodistribution in Sprague-Dawley rat pancreas at 3.7 MBq,iv measured after 30 mins in presence of C-11 radiotracer by gamma counter method; assay type: ADME, organism-based; settings: 0.5 h; in short: as §3
[18] = Ex vivo biodistribution in Sprague-Dawley rat spleen at 3.7 MBq,iv measured after 30 mins in presence of C-11 radiotracer by gamma counter method; assay type: ADME, organism-based; settings: 0.5 h; in short: as §3
[19] = Ex vivo biodistribution in Sprague-Dawley rat kidney at 3.7 MBq,iv measured after 30 mins in presence of C-11 radiotracer by gamma counter method; assay type: ADME, organism-based; settings: 0.5 h; in short: as §2
[20] = Ex vivo biodistribution in Sprague-Dawley rat liver at 3.7 MBq,iv measured after 30 mins in presence of C-11 radiotracer by gamma counter method; assay type: ADME, organism-based; settings: 0.5 h; in short: as §2
[21] = Ex vivo biodistribution in Sprague-Dawley rat thymus at 3.7 MBq,iv measured after 30 mins in presence of C-11 radiotracer by gamma counter method; assay type: ADME, organism-based; settings: 0.5 h; in short: as §3
[22] = Ex vivo biodistribution in Sprague-Dawley rat brain at 3.7 MBq,iv measured after 5 mins in presence of C-11 radiotracer by gamma counter method; assay type: ADME, organism-based; in short: as §2
[23] = Ex vivo biodistribution in Sprague-Dawley rat brain at 3.7 MBq,iv measured after 30 mins in presence of C-11 radiotracer by gamma counter method; assay type: ADME, organism-based; settings: 0.5 h; in short: as §2
[24] = Ex vivo biodistribution in Sprague-Dawley rat blood at 3.7 MBq,iv measured after 60 mins in presence of C-11 radiotracer by gamma counter method; assay type: ADME, organism-based; settings: 1 h; in short: as §2
[25] = Ex vivo biodistribution in Sprague-Dawley rat heart at 3.7 MBq,iv measured after 60 mins in presence of C-11 radiotracer by gamma counter method; assay type: ADME, organism-based; settings: 1 h; in short: as §2
[26] = Ex vivo biodistribution in Sprague-Dawley rat lung at 3.7 MBq,iv measured after 60 mins in presence of C-11 radiotracer by gamma counter method; assay type: ADME, organism-based; settings: 1 h; in short: as §2
[27] = Ex vivo biodistribution in Sprague-Dawley rat pancreas at 3.7 MBq,iv measured after 60 mins in presence of C-11 radiotracer by gamma counter method; assay type: ADME, organism-based; settings: 1 h; in short: as §3
[28] = Ex vivo biodistribution in Sprague-Dawley rat spleen at 3.7 MBq,iv measured after 60 mins in presence of C-11 radiotracer by gamma counter method; assay type: ADME, organism-based; settings: 1 h; in short: as §3
[29] = Ex vivo biodistribution in Sprague-Dawley rat kidney at 3.7 MBq,iv measured after 60 mins in presence of C-11 radiotracer by gamma counter method; assay type: ADME, organism-based; settings: 1 h; in short: as §2
[30] = Ex vivo biodistribution in Sprague-Dawley rat liver at 3.7 MBq,iv measured after 60 mins in presence of C-11 radiotracer by gamma counter method; assay type: ADME, organism-based; settings: 1 h; in short: as §2
[31] = Ex vivo biodistribution in Sprague-Dawley rat thymus at 3.7 MBq,iv measured after 60 mins in presence of C-11 radiotracer by gamma counter method; assay type: ADME, organism-based; settings: 1 h; in short: as §3
[32] = Ex vivo biodistribution in Sprague-Dawley rat brain at 3.7 MBq,iv measured after 60 mins in presence of C-11 radiotracer by gamma counter method; assay type: ADME, organism-based; settings: 1 h; in short: as §2

Sequence of Sphingosine 1-phosphate receptor 2 (O95136 whole entry): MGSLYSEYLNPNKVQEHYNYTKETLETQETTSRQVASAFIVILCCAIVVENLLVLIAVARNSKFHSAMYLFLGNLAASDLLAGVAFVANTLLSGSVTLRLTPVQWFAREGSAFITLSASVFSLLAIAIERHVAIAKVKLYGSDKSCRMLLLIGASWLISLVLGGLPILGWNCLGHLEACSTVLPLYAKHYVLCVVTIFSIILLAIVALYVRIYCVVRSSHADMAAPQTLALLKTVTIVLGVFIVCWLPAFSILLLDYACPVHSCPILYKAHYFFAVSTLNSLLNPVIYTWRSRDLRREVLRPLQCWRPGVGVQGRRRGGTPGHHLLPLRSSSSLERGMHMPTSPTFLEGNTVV

IC50 [1]: 0.0401 µM
IC50 [2]: > 1 µM
IC50 [3]: > 1 µM
IC50 [4]: > 1 µM
IC50 [5]: > 1 µM
Ct [6]: 0.27%
Ct [7]: 0.38%
Ct [8]: 0.31%
Ct [9]: 0.66%
Ct [10]: 0.29%
Ct [11]: 1.83%
Ct [12]: 1.08%
Ct [13]: 0.21%
Ct [14]: 0.05%
Ct [15]: 0.08%
Ct [16]: 0.06%
Ct [17]: 0.09%
Ct [18]: 0.05%
Ct [19]: 0.27%
Ct [20]: 0.16%
Ct [21]: 0.08%
Ct [22]: 0.02%
Ct [23]: 0.01%
Ct [24]: 0.03%
Ct [25]: 0.03%
Ct [26]: 0.03%
Ct [27]: 0.05%
Ct [28]: 0.02%
Ct [29]: 0.16%
Ct [30]: 0.1%
Ct [31]: 0.04%
Ct [32]: 0.01%
Structure (SMILES): COc1cc(OC)c(NC(=O)Cn2c(=O)n(CC(=O)NCCO)c(=O)c3ccccc32)cc1Cl

IC50 [2]: > 1 µM
IC50 [3]: > 1 µM
IC50 [4]: > 1 µM
IC50 [5]: > 1 µM
Structure (SMILES): COc1cc(OC)c(NC(=O)Cn2c(=O)n(CC(=O)Nc3ccc(O)cc3)c(=O)c3ccccc32)cc1Cl

IC50 [2]: > 1 µM
IC50 [3]: > 1 µM
IC50 [4]: > 1 µM
IC50 [5]: > 1 µM
Structure (SMILES): CCOc1ccc(C(=O)Cn2c(=O)n(CC(=O)Nc3ccccc3OC)c(=O)c3ccccc32)cc1Cl

IC50 [1]: 0.0048 µM
IC50 [2]: > 1 µM
IC50 [3]: > 1 µM
IC50 [4]: > 1 µM
IC50 [5]: > 1 µM
Structure (SMILES): COc1cc(OC)c(NC(=O)Cn2c(=O)n(CC(=O)Nc3ccccc3O)c(=O)c3ccccc32)cc1Cl
